# *1 amine or outer side, *2 acyl side, *3 side chain or, on linkers, in order; H or OH if unused. Where a SMILES comes first, the peptide text is derived from it. Bridges are numbered along the chain shown (N, C = ends). [ ]: non-standard residue; d: D form. The star is where a group is joined. hTyr(3S-OH,4S-OH,3'-OSO3H) = N[C@H](C(=O)O)[C@H](O)[C@@H](O)c1ccc(O)c(OS(=O)(=O)O)c1; Orn(4R-OH,5R-OH) = O=C([C@H](C[C@@H](O)[C@@H](O)N[*:3])N[*:1])[*:2]; Pro(3S-OH,4S-Me) = C[C@H]1CN[C@H](C(=O)O)[C@H]1O; X1 = CCCCCOc1ccc(-c2cc(-c3ccc(C(=O)*)cc3)no2)cc1; Gln(3R-OH) = NC(=O)C[C@@H](O)[C@H](N)C(=O)O; Hyp = O=C(O)[C@@H]1C[C@@H](O)CN1
# How the values were obtained:
# Type in all cases: functional
# [1] = system: Candida metapsilosis; test: Antimicrobial activity against Candida metapsilosis by broth microdilution method; details: Lodderomyces metapsilosis
# Summary of the method: (§1)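 Clinical isolates from human patients, tested by broth microdilution using the AFST-EUCAST reference procedure for fermentative yeasts. The MIC was read per that reference method.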
# [2] = system: Lichtheimia corymbifera; test: Antimicrobial activity against Mycocladus corymbiferus by broth microdilution method
# Summary of the method: (§2)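 Filamentous fungus clinical isolates tested by the AFST-EUCAST reference broth microdilution method for moulds. For echinocandins, the endpoint was the minimum effective concentration: the lowest drug concentration giving aberrant hyphal growth, read with an inverted microscope.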
# [3] = system: Saksenaea vasiformis; test: Antimicrobial activity against Saksenaea vasiformis by broth microdilution method; summary of the method: as §2
# [4] = Antimicrobial activity against Hormographiella aspergillata by broth microdilution method; details: Coprinopsis cinerea; summary of the method: as §2
# [5] = system: Aspergillus; test: Antimicrobial activity against Aspergillus spp. by broth microdilution method
# Summary of the method: (§3)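 Clinical mould isolates, tested by broth microdilution using the AFST-EUCAST reference method for filamentous fungi. For echinocandins, the endpoint was the minimum effective concentration: the lowest drug concentration giving aberrant hyphal growth, read with an inverted microscope.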
# [6] = system: Cladosporium; test: Antimicrobial activity against Cladosporium spp. by broth microdilution method; summary of the method: as §3
# [7] = system: Beauveria bassiana; test: Antimicrobial activity against Beauveria bassiana by broth microdilution method; summary of the method: as §3
# [8] = system: Pichia norvegensis; test: Antimicrobial activity against Candida norvegensis by broth microdilution method; summary of the method: as §1
# [9] = system: [Candida] zeylanoides; test: Antimicrobial activity against Candida zeylanoides by broth microdilution method; details: Dujonia zeylanoides; summary of the method: as §1
# [10] = system: Aspergillus niger; test: Antimicrobial activity against Aspergillus niger by broth microdilution method; summary of the method: as §3
# [11] = system: Nakaseomyces glabratus; test: Antimicrobial activity against Candida glabrata by broth microdilution method; summary of the method: as §1
# [12] = system: Aspergillus sydowii; test: Antimicrobial activity against Aspergillus sydowii by broth microdilution method; summary of the method: as §3
# [13] = system: Geotrichum candidum; test: Antimicrobial activity against Galactomyces geotrichum by broth microdilution method
# [14] = system: Candida albicans; test: Antimicrobial activity against Candida albicans by broth microdilution method; summary of the method: as §1
# [15] = system: Aspergillus sclerotiorum; test: Antimicrobial activity against Aspergillus sclerotiorum by broth microdilution method; summary of the method: as §3
# [16] = Antimicrobial activity against Rhizopus microsporus by broth microdilution method; summary of the method: as §2
# [17] = system: Papiliotrema laurentii; test: Antimicrobial activity against Cryptococcus laurentii by broth microdilution method
# Summary of the method: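 Clinical isolates of nonfermentative yeasts, tested by broth microdilution following EUCAST recommendations. The only change from that method was a minor modification to improve growth.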
# [18] = system: Wickerhamomyces anomalus; test: Antimicrobial activity against Candida pelliculosa by broth microdilution method; details: Hansenula anomala; summary of the method: as §1
# [19] = system: Lomentospora prolificans; test: Antimicrobial activity against Scedosporium prolificans by broth microdilution method; summary of the method: as §2
# [20] = system: Trichosporon asahii; test: Antimicrobial activity against Trichosporon asahii by broth microdilution method
# Summary of the method: (§4)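 Nonfermentative yeast clinical isolates (Rhodotorula, Trichosporon) tested by broth microdilution. The EUCAST yeast recommendations were followed strictly, with one minor modification to improve growth. MIC was read as the endpoint.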
# [21] = system: Cladophialophora bantiana; test: Antimicrobial activity against Cladophialophora bantiana by broth microdilution method; summary of the method: as §3
# [22] = system: [Candida] inconspicua; test: Antimicrobial activity against Candida inconspicua by broth microdilution method; details: Pichia inconspicua; summary of the method: as §1
# [23] = system: Neurospora sitophila; test: Antimicrobial activity against Chrysonilia sitophila by broth microdilution method; summary of the method: as §3
# [24] = system: Trichosporon dermatis; test: Antimicrobial activity against Trichosporon dermatis by broth microdilution method; details: Cutaneotrichosporon dermatis; summary of the method: as §4
# [25] = system: Exophiala jeanselmei; test: Antimicrobial activity against Exophiala jeanselmei by broth microdilution method
# [26] = system: Paecilomyces variotii; test: Antimicrobial activity against Paecilomyces variotii by broth microdilution method; summary of the method: as §2
# [27] = system: Saccharomyces cerevisiae; test: Antimicrobial activity against Saccharomyces cerevisiae by broth microdilution method
# [28] = system: Alternaria alternata; test: Antimicrobial activity against Alternaria alternata by broth microdilution method; summary of the method: as §3
# [29] = system: Aspergillus fumigatus; test: Antimicrobial activity against Aspergillus fumigatus by broth microdilution method; summary of the method: as §3
# [30] = system: Magnusiomyces capitatus; test: Antimicrobial activity against Dipodascus capitatus by broth microdilution method
# [31] = system: Trichosporon; test: Antimicrobial activity against Trichosporon spp. by broth microdilution method; summary of the method: as §4
# [32] = system: Rhizomucor; test: Antimicrobial activity against Rhizomucor spp.by broth microdilution method; summary of the method: as §2
# [33] = system: Trichosporon ovoides; test: Antimicrobial activity against Trichosporon ovoides by broth microdilution method; summary of the method: as §4
# [34] = system: Debaryomyces hansenii; test: Antimicrobial activity against Candida famata by broth microdilution method; summary of the method: as §1
# [35] = system: Candida parapsilosis; test: Antimicrobial activity against Candida parapsilosis by broth microdilution method; details: Lodderomyces parapsilosis; summary of the method: as §1
# [36] = system: Paecilomyces lilacinus; test: Antimicrobial activity against Paecilomyces lilacinus by broth microdilution method; details: Purpureocillium lilacinum; summary of the method: as §2
# [37] = system: Trichosporon jirovecii; test: Antimicrobial activity against Trichosporon jirovecii by broth microdilution method; details: Cutaneotrichosporon jirovecii; summary of the method: as §4
# [38] = system: Aspergillus versicolor; test: Antimicrobial activity against Aspergillus versicolor by broth microdilution method; summary of the method: as §3
# [39] = system: Yarrowia lipolytica; test: Antimicrobial activity against Yarrowia lipolytica by broth microdilution method
# [40] = system: Pichia kudriavzevii; test: Antimicrobial activity against Candida krusei by broth microdilution method; summary of the method: as §1
# [41] = system: Trichoderma; test: Antimicrobial activity against Trichoderma spp. by broth microdilution method; summary of the method: as §2
smiles,measurement,setting,value
"CCCCCOc1ccc(-c2cc(-c3ccc(C(=O)N[C@H]4C[C@@H](O)[C@@H](O)NC(=O)[C@@H]5[C@@H](O)[C@@H](C)CN5C(=O)[C@H]([C@H](O)CC(N)=O)NC(=O)[C@H]([C@H](O)[C@@H](O)c5ccc(O)c(OS(=O)(=O)O)c5)NC(=O)[C@@H]5C[C@@H](O)CN5C(=O)[C@H]([C@@H](C)O)NC4=O)cc3)no2)cc1 [MICAFUNGIN] (X1-[Orn(4R-OH,5R-OH)]T[Hyp][hTyr(3S-OH,4S-OH,3'-OSO3H)][Gln(3R-OH)][Pro(3S-OH,4S-Me)]; lactam 1-C)",MIC50,[1],0.03 µg/mL
same,MIC90,[1],0.12 µg/mL
same,MIC50,[2],> 16 µg/mL
same,MIC90,[2],> 16 µg/mL
same,MIC50,[3],> 16 µg/mL
same,MIC90,[3],> 16 µg/mL
same,MIC50,[4],> 16 µg/mL
same,MIC90,[4],> 16 µg/mL
same,MIC50,[5],0.06 µg/mL
same,MIC90,[5],0.25 µg/mL
same,MIC50,[6],0.03 µg/mL
same,MIC90,[6],0.06 µg/mL
same,MIC50,[7],> 16 µg/mL
same,MIC90,[7],> 16 µg/mL
same,MIC50,[8],0.03 µg/mL
same,MIC90,[8],0.12 µg/mL
same,MIC50,[9],0.03 µg/mL
same,MIC90,[9],0.12 µg/mL
same,MIC50,[10],0.03 µg/mL
same,MIC90,[10],0.06 µg/mL
same,MIC50,[11],0.03 µg/mL
same,MIC90,[11],0.03 µg/mL
same,MIC50,[12],0.03 µg/mL
same,MIC90,[12],0.03 µg/mL
same,MIC50,[13],> 16 µg/mL
same,MIC90,[13],> 16 µg/mL
same,MIC50,[14],0.03 µg/mL
same,MIC90,[14],0.03 µg/mL
same,MIC50,[15],0.06 µg/mL
same,MIC90,[15],0.25 µg/mL
same,MIC50,[16],> 16 µg/mL
same,MIC90,[16],> 16 µg/mL
same,MIC50,[17],> 16 µg/mL
same,MIC90,[17],> 16 µg/mL
same,MIC50,[18],0.03 µg/mL
same,MIC90,[18],0.12 µg/mL
same,MIC50,[19],8 µg/mL
same,MIC90,[19],> 16 µg/mL
same,MIC50,[20],> 16 µg/mL
same,MIC90,[20],> 16 µg/mL
same,MIC50,[21],0.03 µg/mL
same,MIC90,[21],0.06 µg/mL
same,MIC50,[22],0.03 µg/mL
same,MIC90,[22],0.12 µg/mL
same,MIC50,[23],> 16 µg/mL
same,MIC90,[23],> 16 µg/mL
same,MIC50,[24],> 16 µg/mL
same,MIC90,[24],> 16 µg/mL
same,MIC50,[25],0.03 µg/mL
same,MIC90,[25],0.06 µg/mL
same,MIC50,[26],0.03 µg/mL
same,MIC90,[26],0.03 µg/mL
same,MIC50,[27],0.03 µg/mL
same,MIC90,[27],0.06 µg/mL
same,MIC50,[28],0.25 µg/mL
same,MIC90,[28],> 16 µg/mL
same,MIC50,[29],0.03 µg/mL
same,MIC90,[29],0.03 µg/mL
same,MIC50,[30],> 16 µg/mL
same,MIC90,[30],> 16 µg/mL
same,MIC50,[31],> 16 µg/mL
same,MIC90,[31],> 16 µg/mL
same,MIC50,[32],> 16 µg/mL
same,MIC90,[32],> 16 µg/mL
same,MIC50,[33],> 16 µg/mL
same,MIC90,[33],> 16 µg/mL
same,MIC50,[34],0.03 µg/mL
same,MIC90,[34],0.12 µg/mL
same,MIC50,[35],0.5 µg/mL
same,MIC90,[35],1 µg/mL
same,MIC50,[36],> 16 µg/mL
same,MIC90,[36],> 16 µg/mL
same,MIC50,[37],> 16 µg/mL
same,MIC90,[37],> 16 µg/mL
same,MIC50,[38],0.03 µg/mL
same,MIC90,[38],0.06 µg/mL
same,MIC50,[39],0.03 µg/mL
same,MIC90,[39],1 µg/mL
same,MIC50,[40],0.03 µg/mL
same,MIC90,[40],0.06 µg/mL
same,MIC50,[41],> 16 µg/mL
same,MIC90,[41],> 16 µg/mL

# Source: ChEMBL document CHEMBL1649165, “Activity profile in vitro of micafungin against Spanish clinical isolates of common and emerging species of yeasts and molds” (2009)
